rRNA inh HTS: reduced GFP signal of wild-type E. coli, primary screen, bacterial rRNA inhibitor project, GFP/RFP fluorescence, OD600, single point | E. coli WT GFP vs humanized-ribosome RFP mutants, 24 h; hits give low values; DMSO median 0, no signal -100 | GFP signal change (wild-type ribosome), % (no concentration beside the values) | hit rate 1.6% among 350,000 | AID 720706, 2013;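 active = significant combined selectivity score with lowered wild-type GFP, culture density cut under 30%, mutant RFP and density less affected; inactive = any of these conditions unmet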
E-selectin induc: E-selectin induction in HUVECs, primary screen, imaging, HUVEC, immunofluorescence imaging, single point. normalized: neutral wells 0, TNF-alpha wells 100. activation, % at 7.58 µM. hit rate 0.37% among 260,000. AID 686992, 2013;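 active = mean E-selectin-positive cell signal at least 10% of the positive control, reached in at least 60% of replicates, without over 20% cell loss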
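Test system: HUVEC; input: 3,000 HUVEC/well; measured by: immunofluorescence imaging; read-out: % PE-positive cells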
FGF22 binding: binders of human FGF22 protein, primary screen, FGF22 synaptogenesis inhibitor project, biophysical, thermal shift, single point | recombinant FGF22 thermal shift, SYPRO orange fluorescence; percent of sucrose octasulfate shift, DMSO zero | activity (Tm shift, normalised), % at 9.99 µM | hit rate 1.5% among 340,000 | AID 651658, 2012;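 active = mean Tm shift, scaled 0 neutral to 100 positive control, at about 1.3% or above, every replicate too, limit read from the data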
Statin myotox sup: suppressors of statin myotoxicity in C2C12 myotubes, primary screen, cell-based, single point, plate reader | C2C12 myotubes + simvastatin, ATP luminescence, 48 h; scaled: DMSO 0, geranylgeraniol control 100 | rescue of ATP level, % at 7.49 µM | hit rate 0.78% among 330,000 | AID 602340, 2012;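 active = mean ATP rescue above about 67%, or every replicate alone reaching that limit, limit read from the data, passing the limit was not always enough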;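 note: myotubes were challenged with 10 µM simvastatin during compound exposure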
FN deposition inh: inhibitors of fibronectin matrix deposition, primary screen, AH1F cells, Alexa488-fibronectin fluorescence, plate reader; inhibition, % at 12.6 µM; hit rate 0.086% among 350,000; AH1F fibroblasts, overnight;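 active = mean inhibition across replicates of 30% or more, regardless of how many single replicates reach that level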;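 note: positive control wells lacked labelled fibronectin entirely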
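Assay system: AH1F fibroblasts / Quantity: 10000 cells per well / Medium: DMEM plus 2% serum, read in PBS / Reagent: labelled fibronectin 24 nM / Dosing: single dose, pinned / Times: 1 h cell attachment, overnight exposure to compound and label / Signal: fluorescence, ex 485 nm, em 525 nm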
SIRT5 block: SIRT5 desuccinylase inhibitors, primary screen, biochemical, fluorescence imaging, single point, set 5; Purified SirT5, succinyl-peptide AMC, trypsin-coupled fluorescence; inhibition, % at 15 µM; hit rate 1.1% among 330,000; AID 652115, 2013; in the data active = inhibition above about 15%
Target sequence (Q9NXA8 whole entry, looked up): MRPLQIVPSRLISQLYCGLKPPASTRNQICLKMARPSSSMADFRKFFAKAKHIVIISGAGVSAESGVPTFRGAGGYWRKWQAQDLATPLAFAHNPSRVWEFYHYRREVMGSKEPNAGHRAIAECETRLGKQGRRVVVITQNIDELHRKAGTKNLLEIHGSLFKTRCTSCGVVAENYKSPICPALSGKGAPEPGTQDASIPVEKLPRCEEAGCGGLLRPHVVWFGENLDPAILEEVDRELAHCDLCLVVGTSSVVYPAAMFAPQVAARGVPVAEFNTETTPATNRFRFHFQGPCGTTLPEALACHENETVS
* = called active by the depositor. A selection: hits, their analogues and other compounds. The true share with any hit is near 4%.

Results for COc1cccc(-c2ccc(CC[C@H]3O[C@H]4CC[C@@H](CO)O[C@H]4C[C@@H]3NC(=O)c3cnccn3)cc2)c1 ?
FGF22 binding: -0.4; SIRT5 block: 4.7

Results for O=C(O)COc1ccccc1/C=N/NC(=O)CSc1nc2ccccc2n1Cc1ccc(Cl)cc1 ?
rRNA inh HTS: -26.6; E-selectin induc: -0.8; FGF22 binding: 1.4*; FN deposition inh: 12.7; SIRT5 block: 2.5

What do the screens show for `O=C(NCCc1cccs1)c1ccc(CS(=O)Cc2ccc(Cl)cc2)o1` (centres undefined)?
rRNA inh HTS: -24.2*; E-selectin induc: 10.6; FGF22 binding: 0.0; Statin myotox sup: 17.9; FN deposition inh: 9.1; SIRT5 block: 1.0

Results for Nc1nonc1-n1nnc(C(=O)N/N=C/c2ccc(O)cc2)c1COc1ccc(F)cc1 ?
rRNA inh HTS: -24.2*; E-selectin induc: -0.5; FGF22 binding: -0.2; Statin myotox sup: 7.2; FN deposition inh: -5.6; SIRT5 block: -4.2

Results for O=C(C[C@@H]1CC[C@@H](NC(=O)c2ccc3c(c2)OCO3)[C@@H](CO)O1)NC1Cc2ccccc2C1 ?
rRNA inh HTS: 2.3; E-selectin induc: 0.0; FGF22 binding: 0.0; Statin myotox sup: 18.9; FN deposition inh: 2.8; SIRT5 block: 0.8

Results for COc1ccccc1NC(=O)c1cc2ccc(O)cc2o/c1=N\O ?
Statin myotox sup: 68.7*

How did NS(=O)(=O)c1ccc(CCNC(=O)c2cc([N+](=O)[O-])ccc2N2CCCCC2)cc1 do in these assays?
rRNA inh HTS: -17.1*; FGF22 binding: 0.0; Statin myotox sup: 9.0; FN deposition inh: -4.6; SIRT5 block: -12.9

Results for CC(C)CC#Cc1ccc([C@@H]2[C@H]3CN(C(=O)Nc4cc(F)ccc4F)CC(=O)N3[C@H]2CO)cc1 ?
rRNA inh HTS: -9.7; E-selectin induc: 0.1; FGF22 binding: 0.1; FN deposition inh: -5.4; SIRT5 block: 16.6*

How did C[C@H]1CN([C@@H](C)CO)C(=O)Cc2cc(NC(=O)C3CC3)ccc2O[C@H]1CN(C)Cc1ccncc1 do in these assays?
rRNA inh HTS: 2.2; E-selectin induc: 0.3; Statin myotox sup: -15.1

Results for CC(=O)N1CC(=O)N2[C@H](CO)[C@@H](c3ccc(C#CC(C)C)cc3)[C@H]2C1 ?
rRNA inh HTS: 2.4; E-selectin induc: -0.1; FGF22 binding: 0.0; SIRT5 block: -0.1

Results for COc1ccccc1NC(=S)NN1CCN(C)CC1 ?
rRNA inh HTS: 2.8; E-selectin induc: 0.8; FGF22 binding: 0.3; FN deposition inh: 3.0; SIRT5 block: 0.1

How did COc1ccc(S(=O)(=O)N(C)C[C@H]2OCCCC[C@H](C)Oc3ccc(NC(=O)Nc4ccc(F)cc4)cc3C(=O)N([C@H](C)CO)C[C@@H]2C)cc1 do in these assays?
rRNA inh HTS: -2.5; E-selectin induc: 0.2; FGF22 binding: 0.3; Statin myotox sup: 2.3; FN deposition inh: -16.8; SIRT5 block: 16.6*

What do the screens show for `Cc1ccc2nc(C(O)C(O)c3nc4ccc(C)cc4[nH]3)[nH]c2c1` (centres undefined)?
Statin myotox sup: -9.5; FN deposition inh: -8.7

How did CCn1c(-c2nn(-c3ccccc3)ccc2=O)n[nH]c1=S do in these assays?
rRNA inh HTS: 12.7; FGF22 binding: 0.3; FN deposition inh: -8.8; SIRT5 block: -0.8

How did O=C(NS(=O)(=O)c1ccccc1[N+](=O)[O-])c1ccccc1 do in these assays?
rRNA inh HTS: 15.7; E-selectin induc: -0.3; FGF22 binding: 0.0; SIRT5 block: 2.3

How did O=C(Oc1cc(Cl)ccc1Cl)C1=CC=CN2CCS(=O)(=O)N=C12 do in these assays?
rRNA inh HTS: 14.9; FGF22 binding: 15.6*; Statin myotox sup: 1.5; FN deposition inh: -3.6; SIRT5 block: -6.8
